Measurements reported in ChEMBL document CHEMBL1275298, “Synthesis and anti-inflammatory activity evaluation of some novel 6-alkoxy(phenoxy)-[1,2,4]triazolo[3,4-a]phthalazine-3-amine derivatives” (2010).
The source made the active and inactive calls. The rule behind the calls is not given here.

Key:
[1] = system: Mus musculus; test: Antiinflammatory activity in mouse assessed as inhibition of xylene-induced ear edema at 100 mg/kg, ip after 0.5 hrs relative to control; format: functional; conditions: route intraperitoneal
Method in brief: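 Kunming mice, 20-25 g, 10 per group. Freshly prepared DMSO solution given i.p. at 0.05 mL/20 g; vehicle-only (DMSO) controls. Xylene ear edema test run 0.5 h after dosing; mice killed 30 min after xylene, 7 mm plugs cut from treated and untreated ears, and edema taken as the plug weight difference. Reported as % edema reduction versus vehicle.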

[2] = system: Mus musculus; test: Antiinflammatory activity in mouse assessed as inhibition of xylene-induced ear edema at 100 mg/kg, po administered 3 hrs before xylene challenge measured after 3 hrs post dose; format: functional
Method in brief: (§1)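 Kunming mice, 20-25 g, 10 per group. Compound homogenized in 0.5% CMC-Na and given orally at 0.2 mL/10 g; vehicle controls got 0.5% CMC-Na. Xylene applied 1, 2, 3, 4, 5 or 24 h after dosing (3 h for 50 and 100 mg/kg). Killed 30 min later; 7 mm ear plugs weighed, treated minus untreated. Result given as % edema reduction versus CMC-Na controls.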

[3] = system: Mus musculus; test: Antiinflammatory activity in mouse assessed as inhibition of xylene-induced ear edema at 200 mg/kg, po administered 1 hr before xylene challenge measured after 3 hrs post dose; format: functional; method in brief: as §1
[4] = system: Mus musculus; test: Antiinflammatory activity in mouse assessed as inhibition of xylene-induced ear edema at 200 mg/kg, po administered 5 hrs before xylene challenge measured after 3 hrs post dose; format: functional; method in brief: as §1
[5] = system: Mus musculus; test: Antiinflammatory activity in mouse assessed as inhibition of xylene-induced ear edema at 50 mg/kg, po administered 3 hrs before xylene challenge measured after 3 hrs post dose; format: functional; method in brief: as §1
[6] = system: Mus musculus; test: Antiinflammatory activity in mouse assessed as inhibition of xylene-induced ear edema at 200 mg/kg, po administered 24 hrs before xylene challenge measured after 3 hrs post dose; format: functional; method in brief: as §1
[7] = system: Mus musculus; test: Antiinflammatory activity in mouse assessed as inhibition of xylene-induced ear edema at 200 mg/kg, po administered 4 hrs before xylene challenge measured after 3 hrs post dose; format: functional; method in brief: as §1
[8] = system: Mus musculus; test: Antiinflammatory activity in mouse assessed as inhibition of xylene-induced ear edema at 200 mg/kg, po administered 3 hrs before xylene challenge measured after 3 hrs post dose; format: functional; method in brief: as §1
[9] = system: Mus musculus; test: Antiinflammatory activity in mouse assessed as inhibition of xylene-induced ear edema at 200 mg/kg, po administered 2 hrs before xylene challenge measured after 3 hrs post dose; format: functional; method in brief: as §1
[10] = system: Mus musculus; test: Antiinflammatory activity in mouse assessed as inhibition of xylene-induced ear edema at 200 mg/kg, po administered 1 to 24 hrs before xylene challenge measured after 4 hrs post dose; format: functional, organism-based; parameters: dose 200 mg/kg; method in brief: as §1

## Nc1nnc2c3ccccc3c(Oc3ccc(Cl)cc3Cl)nn12
[1]
  inhibition in vivo at 100 mg/kg: 40.4%

## Cc1cccc(Oc2nn3c(N)nnc3c3ccccc23)c1
[1]
  inhibition in vivo at 100 mg/kg: 68%

## Nc1ccc(Oc2nn3c(N)nnc3c3ccccc23)cc1
[2]
  inhibition in vivo at 100 mg/kg: 37.9%
[3]
  inhibition in vivo at 200 mg/kg: 60.5%
[4]
  inhibition in vivo at 200 mg/kg: 55.9%
[1]
  inhibition in vivo at 100 mg/kg: 83%
[5]
  inhibition in vivo at 50 mg/kg: 22.8%
[6]
  inhibition in vivo at 200 mg/kg: 18.9%
[7]
  inhibition in vivo at 200 mg/kg: 80.6%
[8]
  inhibition in vivo at 200 mg/kg: 84.3%
[9]
  inhibition in vivo at 200 mg/kg: 81.3%

## Nc1nnc2c3ccccc3c(Oc3cccc(Cl)c3)nn12
[1]
  inhibition in vivo at 100 mg/kg: 68.8%

## CCCCCCCOc1nn2c(N)nnc2c2ccccc12
[1]
  inhibition in vivo at 100 mg/kg: 65.7%

## CCCCCCCCOc1nn2c(N)nnc2c2ccccc12
[1]
  inhibition in vivo at 100 mg/kg: 58%

## Nc1nnc2c3ccccc3c(Oc3ccc(F)cc3)nn12
[1]
  inhibition in vivo at 100 mg/kg: 48.8%

## CCCCCCOc1nn2c(N)nnc2c2ccccc12
[1]
  inhibition in vivo at 100 mg/kg: 39.5%

## Nc1nnc2c3ccccc3c(Oc3ccccc3Cl)nn12
[2]
  inhibition in vivo at 100 mg/kg: 46.7%
[3]
  inhibition in vivo at 200 mg/kg: 52.7%
[10]
  inhibition: Active
[4]
  inhibition in vivo at 200 mg/kg: 57.2%
[1]
  inhibition in vivo at 100 mg/kg: 81.2%
[5]
  inhibition in vivo at 50 mg/kg: 30.8%
[6]
  inhibition in vivo at 200 mg/kg: 8.24%
[7]
  inhibition in vivo at 200 mg/kg: 64.1%
[8]
  inhibition in vivo at 200 mg/kg: 75%
[9]
  inhibition in vivo at 200 mg/kg: 59%

## Cc1ccccc1Oc1nn2c(N)nnc2c2ccccc12
[1]
  inhibition in vivo at 100 mg/kg: 68.3%

## Cc1ccc(Oc2nn3c(N)nnc3c3ccccc23)cc1
[1]
  inhibition in vivo at 100 mg/kg: 52.7%

## Nc1ccccc1Oc1nn2c(N)nnc2c2ccccc12
[1]
  inhibition in vivo at 100 mg/kg: 38.4%

## CCCCOc1nn2c(N)nnc2c2ccccc12
[1]
  inhibition in vivo at 100 mg/kg: 67.6%

## Nc1cccc(Oc2nn3c(N)nnc3c3ccccc23)c1
[1]
  inhibition in vivo at 100 mg/kg: 68%

## CC(C)Cc1ccc(C(C)C(=O)O)cc1 (centres undefined) [IBUPROFEN]
[2]
  inhibition in vivo at 100 mg/kg: 26.9%
[3]
  inhibition in vivo at 200 mg/kg: 29.6%
[4]
  inhibition in vivo at 200 mg/kg: 23.4%
[1]
  inhibition in vivo at 100 mg/kg: 61.2%
[6]
  inhibition in vivo at 200 mg/kg: 13.2%
[7]
  inhibition in vivo at 200 mg/kg: 36.3%
[8]
  inhibition in vivo at 200 mg/kg: 64.6%
[9]
  inhibition in vivo at 200 mg/kg: 38.6%

## COc1ccc(Oc2nn3c(N)nnc3c3ccccc23)cc1
[1]
  inhibition in vivo at 100 mg/kg: 44%

## Nc1nnc2c3ccccc3c(Oc3ccc(Br)cc3)nn12
[1]
  inhibition in vivo at 100 mg/kg: 48.4%

## Nc1nnc2c3ccccc3c(Oc3ccccc3)nn12
[1]
  inhibition in vivo at 100 mg/kg: 55%

## Nc1nnc2c3ccccc3c(Oc3ccc(Cl)cc3)nn12
[1]
  inhibition in vivo at 100 mg/kg: 75%

## CC(C)Oc1nn2c(N)nnc2c2ccccc12
[1]
  inhibition in vivo at 100 mg/kg: 39.4%
